Calb FLC – C. albicans growth modulation with fluconazole. C. albicans CaCi-2 (fluconazole-resistant clinical isolate) + fluconazole, Alamar Blue growth, 48 h. growth inhibition, % (no concentration beside the values). 300,000 compounds, 0.57% hits;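 active = growth inhibition above about 58% in most replicates, limit read from the data, passing the limit was not always enough; inconclusive = exactly half the replicates above a set limit; inactive = most replicates below a set limit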;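 note: all wells also contain fluconazole at 8 µg/ml as a sub-toxic cotreatment; 0% = median of DMSO wells and 100% = median of geldanamycin control wells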
T cruzi inh – blocks replication of Trypanosoma cruzi; T. cruzi beta-gal in NIH3T3, luminescence, 90 h; inhibition, % (no concentration beside the values); 300,000 compounds, 1.4% hits; AID 1885;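 active = mean inhibition across valid replicates above about 55%, limit read from the data; inconclusive = mean below that limit but half or more replicates reach it; inactive = mean below it, under half of replicates reach it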;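 note: signal also drops with host cell toxicity which is not excluded here; 0% = plate median of DMSO wells and 100% = zero luminescence signal; higher percent means less beta-gal luminescence so fewer parasites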
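System: mouse NIH/3T3 fibroblasts infected with β-gal-expressing T. cruzi Tulahuen C4 / Input: NIH/3T3 cells, 5,000 per well / Buffer or medium: Low-serum DMEM with 2% FBS / Probe or stimulus: 5000 reporter trypomastigotes per well / Schedule: ≥90 h infection period, 3 h prior cell attachment / Measured by: GalScreen luminescence, 60 min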
HSF-1 act – increases HSF-1 driven luciferase reporter signal. NIH3T3-HGL HSF-1 luciferase reporter, MG132, 8 h; 100% = twice DMSO control signal. activation, % at 9 µM. 300,000 compounds, 1.7% hits;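 active = mean replicate activation of at least 50% with a set share of replicates each reaching 50%; inconclusive = only one of those two conditions met; inactive = mean below 50% and too few replicates reaching it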;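 note: 0% = median of the neutral control wells and 100% = twice that signal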
HIF act – HIF pathway transcriptional activation. 300,000 compounds, 0.32% hits. AID 1910. activation, % at 7.5 µM (by protocol). U2OS HRE-luciferase reporter, luminescence; normalized: DMSO 0%, desferrioxamine 100%;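 active = mean activation of at least 10% of the iron chelator positive control signal, with at least half of replicates also reaching 10%; inconclusive = mean and replicate majority disagree about reaching 10%; inactive = mean and most replicates under 10%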
HSF1 inhib – HSF1 inhibition; NIH3T3-HGL HSE-luciferase, MG132-induced, luminescence 8 h; hits give low values; activity change, negative = inhibition, % at 7.5 µM (by protocol); 300,000 compounds, 0.77% hits;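 active = more than half of replicate wells show activity change below -50%, luminescence cut by over half; inconclusive = some wells, but at most half, below -50%; inactive = no replicate well below -50%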;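 note: luciferase reports HSF-1 transcriptional activity via heat shock element; 0% = median of DMSO wells and -100% = zero luminescence signal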
An asterisk follows results filed as active; ? = inconclusive; · = no result given. In the library only some 4.4% were active in any assay of this set; here they are far more common.

SMILES	Calb FLC	T cruzi inh	HSF-1 act	HIF act	HSF1 inhib
Oc1cccc2ccc(N3CCOCC3)nc12	4.7	18.4	3.2	0.2	6.9
COc1ccc(C(=O)Nn2c(SCC(=O)NCc3ccco3)nc3ccccc3c2=O)cc1	0.6	-4.0	-75.9	-36.0	-75.1*
CN(C)c1ccc(C(=S)Nc2ccccc2)cc1	8.1	-5.1	-84.7	-3.1	-81.7*
O=C(O)C1C2C=CC(C2)C1C(=O)Nc1ccc(Cl)c(Cl)c1 (stereo unspecified)	14.5	-1.1	7.0	1.5	8.7
COC(=O)CSc1nnc(-c2ccccn2)n1N	6.8	-20.8	2.6	0.1	2.6
O=C(O)CC1NC(=O)N(C2CCCCC2)C1=O (stereo unspecified)	-1.1	10.5	-12.0	-0.2	-3.5
CCOc1ccc(NC(=O)CN(c2ccc(OC)c(OC)c2)S(=O)(=O)c2ccc(C)cc2)cc1	-13.8	2.3	12.7	-0.1	-1.9
COc1ccc(NC(=O)CSc2nnc(Cn3cnc4ccccc43)n2C)cc1	6.2	3.8	-7.9	-0.6	3.2
CN(C(=O)CSc1nnnn1-c1ccc(O)cc1)C1CCS(=O)(=O)C1 (stereo unspecified)	-2.3	-30.0	-3.4	0.0	-7.0
CC(C)c1ccc(OCC(=O)NC(=S)Nc2ccc3c4c(cccc24)CC3)cc1	-2.5	3.3	67.9*	-0.5	20.4
COc1ccc(-c2nnc(-c3ccc(F)cc3)o2)cc1	-5.1	-16.9	46.0	5.2	25.9
Cc1cc(C(C)(C)C)oc1C(=O)N(CC(=O)NC1CCCC1)c1ccc(F)cc1	-73.3	17.5	17.9	-0.4	-2.3
O=C(NCCc1ccccc1)c1cc2sccc2n1Cc1ccccc1	-3.3	36.3	0.6	74.6*	-3.1
Cc1ccccc1Nc1nc(-c2cccnc2)nc2ccccc12	2.7	58.9*	28.8	-0.4	3.2
Cc1ccc(-c2nnc(Nc3ccccc3)c3ccccc23)cc1S(=O)(=O)NCC1CCCO1 (stereo unspecified)	60.8*	24.8	7.2	-0.1	-0.2
Cc1cc(C)c(S(=O)(=O)NCC2CCC(C(=O)NCc3ccccn3)CC2)c(C)c1 (stereo unspecified)	21.5	36.2	8.6	0.2	0.6
CCc1ccc(C(=O)NNc2ccc(F)cc2F)cc1	93.4*	6.9	-2.9	0.5	-8.9
Cc1ccccc1C(=O)NNC(=S)NC(=O)c1ccccc1	97.7*	-47.1	35.8	0.1	17.9
COCCn1cnnc1SCC(=O)Nc1cc(OC)c([N+](=O)[O-])cc1C	114.0*	18.3	25.3	0.3	-1.7
CCc1nc(N2CCN(Cc3ccc4c(c3)OCO4)CC2)c2oc3ccccc3c2n1	-32.1	8.7	17.1	1.6	-4.0
Cc1cc(C)n(CC(O)Cn2c3ccc(Cl)cc3c3cc(Cl)ccc32)c(=O)n1 (stereo unspecified)	9.6	-12.0	-2.5	0.1	-3.2
CCC12C(=O)C(CC)(C(c3ccccc3)=C1c1ccccc1)[C@@H]1C(=O)N(c3ccc(C)cc3)C(=O)C12 (stereo partly specified)	-11.4	57.2*	43.1	-0.9	7.6
CC(=O)Nc1ccc(OCC(O)Cn2c3ccccc3c3ccccc32)c(C)c1 (stereo unspecified)	-13.6	55.8*	22.6	-0.3	3.5
Cc1ccc(C(=O)CSc2nnnn2C(C)C)c(C)c1	-0.2	11.6	54.0*	-1.4	28.3
CN1CCSc2ccc(C(=O)Nc3cccc(F)c3)cc21	15.4	9.4	159.8*	1.8	116.8
SMILES	Calb FLC	T cruzi inh	HSF-1 act	HIF act	HSF1 inhib
CSc1cc(-c2ccccc2)n(C)c(=O)c1C#N	103.9*	8.7	-41.2	0.0	-22.6
O=[N+]([O-])c1ccc(/C=N/n2c(CO)nc3ccccc32)s1	25.5	67.2*	18.0	-0.4	16.9
COc1ccc(-c2ccc(C#N)c(SCC(=O)Nc3sc4c(c3C#N)CCC4)n2)cc1OC	0.6	9.8	53.4*	0.2	36.7
CCOc1cc(CNc2ccc(Br)cc2)cc(Br)c1OCC(=O)NC(C)(C)C	19.4	65.6*	19.8	0.1	12.5
CN1CCN(c2ccc(NC(=O)c3ccc(Br)o3)cc2)CC1	4.7	3.7	19.2	2.3	6.7
CC(C)CN(C(=O)CCCSc1nc2ccccc2[nH]1)c1c(N)n(Cc2ccccc2)c(=O)[nH]c1=O	4.9	-4.7	-60.9	-0.1	?
N/C(CS(=O)(=O)c1ccc(F)cc1)=N\O	11.9	-7.1	-1.9	-0.4	-8.6
CCN(CC)CCCNC(=O)C1CCC(CNS(=O)(=O)c2ccc(Cl)cc2)CC1 (stereo unspecified)	-8.1	22.9	-73.1	1.3	-67.3*
O=c1cc(-c2ccccc2Cl)oc2cccc(O)c12	6.4	-16.2	-3.5	-0.8	-5.2
COc1ccc2ccccc2c1CN(C)Cc1ccccc1	-28.4	16.4	0.2	-0.5	-6.9
CN([C@@H](Cc1ccc(OS(=O)(=O)c2cccc3cnccc23)cc1)C(=O)N1CCN(c2ccccc2)CC1)S(=O)(=O)c1cccc2cnccc12	7.3	57.0*	·	-0.5	0.6
Cc1ccc(S(=O)(=O)NCCNS(=O)(=O)c2ccc(C)cc2)cc1	8.1	2.0	5.9	-0.5	-2.9
COc1cc2c(cc1OC)CC(=O)NC=C2	10.6	-9.2	-4.7	-0.1	0.5
O=C(Nc1ccccc1)c1ccc(CSc2ncccn2)cc1	-3.4	2.6	87.1*	1.1	55.1
CCOc1ccccc1OCCOCCN1CCN(Cc2ccccc2)CC1	-9.7	61.4*	16.4	-0.2	-0.1
Cc1ccc(-c2c(C#N)c(N)nc3c2CCCCC3)cc1	-6.0	-29.6	-13.2	-0.3	-5.4
N#CC1=C(N)OC2=C(C(=O)CC(c3ccccc3)C2)C1c1cccnc1 (stereo unspecified)	-7.4	54.8*	13.8	0.2	6.6
O=C(Cn1cc(C(=O)C2CC2)c2ccccc21)NC1CCCC1	21.3	-7.9	-60.5	0.3	?
Cc1ccc(C(=O)Cn2nc(C(=O)O)c3ccccc3c2=O)cc1C	-0.5	-11.1	64.5*	0.3	27.6
Cc1nn(Cc2ccccc2Cl)c(C)c1NC(=O)CCCn1nc([N+](=O)[O-])c(Cl)c1C	4.9	70.6*	60.9*	-0.3	23.2
Clc1ccc(-c2cn(-c3ccc(Cl)cc3)c3[n+]2CCCCC3)cc1	-18.6	31.4	-1.4	-0.5	-14.2
COc1ccc(C(=O)NNC2=NCCCCC2)cc1	-10.1	-8.9	-6.3	-0.1	-0.1
CNC(=O)NCC12CC3CC(CC(C3)C1)C2	-34.5	3.9	-21.7	-0.2	-5.4
O=C(Nc1ccncc1)C1COc2ccccc2O1 (stereo unspecified)	-3.0	0.4	-7.5	0.6	-1.3
Oc1ccccc1N=Nc1ccccc1O	93.8*	58.7*	-5.6	201.5*	-4.8
O=C(NN(C(=O)C1CC1)c1nc2ccccc2s1)C1CC1	1.5	-7.1	12.4	0.2	6.9
Cn1c(=O)[nH]c(=O)c2c1nc([N+](=O)[O-])n2Cc1ccccc1	35.8	35.3	155.4*	-0.2	153.4

Bioassay records as filed in PubChem BioAssay.
